# hIAP act – human IAP activation; P09923; purified human IAP, CDP-Star luminescence, 30 min; hits give high values; 1 = vehicle-only enzyme, 0 = enzyme-free background; activation factor at 10 µM; 0.16% of 330,000 active; AID 2524;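 active means activation factor of the enzyme at least 2-fold when tested at 20 µM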
# Target sequence (P09923 whole entry, looked up): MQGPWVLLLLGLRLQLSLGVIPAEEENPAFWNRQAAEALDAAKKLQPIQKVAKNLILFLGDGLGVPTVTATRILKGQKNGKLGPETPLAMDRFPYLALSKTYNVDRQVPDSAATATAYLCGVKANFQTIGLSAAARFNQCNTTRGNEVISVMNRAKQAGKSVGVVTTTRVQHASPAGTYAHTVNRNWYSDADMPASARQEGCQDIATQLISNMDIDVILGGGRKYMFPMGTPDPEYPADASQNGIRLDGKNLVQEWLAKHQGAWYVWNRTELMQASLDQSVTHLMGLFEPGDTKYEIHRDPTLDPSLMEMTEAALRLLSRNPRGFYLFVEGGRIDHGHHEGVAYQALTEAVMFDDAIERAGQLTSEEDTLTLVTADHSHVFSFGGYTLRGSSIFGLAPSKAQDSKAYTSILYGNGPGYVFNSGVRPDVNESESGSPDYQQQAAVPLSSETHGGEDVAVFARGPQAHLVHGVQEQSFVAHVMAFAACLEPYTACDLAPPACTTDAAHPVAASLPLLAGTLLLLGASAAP
# mIAP inh – mouse IAP inhibition; purified mouse IAP, CDP-Star luminescence, 30 min; inhibition, % at 10 µM; 0.2% of 330,000 active;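 active means inhibition of at least 40% at 10 µM in the primary screen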;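 further: plate controls were DMSO with enzyme for no effect and no enzyme wells for full effect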
# bIAP activator – intestinal alkaline phosphatase (bovine) activation | 0.17% of 200,000 active | activation factor at 20 µM | purified bovine IAP, CDP-star luminescence, 30 min; hits give high values; fold of DMSO-control signal, blank-subtracted;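 active means activation factor of 2 or more at 20 µM, a signal rise over negative controls twice the positive control's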
# mIAP act – increases mouse intestinal alkaline phosphatase activity. muIAP, CDP-Star luminescence, 30 min; hits give high values; 1 = vehicle-only enzyme signal, 0 = enzyme-free wells. activation factor at 10 µM. 0.24% of 330,000 active;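 active means activation factor of at least 2 at 20 µM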
#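 Assay system: mouse IAP enzyme / Compound: DMSO-dissolved test compounds / Timing: 30 min, room temperature / Measured by: luminescence from enzymatic CDP-Star hydrolysis / Control set: DMSO-only wells, enzyme-free buffer wells as negative control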
# hIAP block – human IAP inhibition. 0.12% of 330,000 active. P09923. inhibition, % at 10 µM. purified IAP, CDP-Star luminescence, 30 min;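 active means inhibition reaching a set limit with compound at 10 µM in the primary screen, cut at about 35% in these data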;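 further: plate controls were DMSO wells with enzyme for no effect and no-enzyme buffer wells for full effect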
# bIAP inhibitor – intestinal alkaline phosphatase (bovine) inhibition | inhibition, % at 20 µM | AID 1019 | purified bovine IAP, CDP-star luminescence, 30 min | 190,000 tested, under 10 active;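 active means over 50% inhibition of intestinal alkaline phosphatase at 20 µM in the single-dose screen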
#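 test system = bovine IAP enzyme | medium = DEA buffer 100 mM, pH 9.8, with MgCl2 1.0 mM, ZnCl2 0.02 mM | detection = luminescence | dosing = single compound dose of 20 µM, 2% DMSO final | incubation = 30 min reaction at room temperature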
# mIAP inh confirm – mouse IAP inhibition confirmation; shares compounds with mIAP inh; purified mouse IAP, CDP-Star luminescence, 30 min; inhibition, % at 10 µM; 4.7% of 11,000 active; AID 434971;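 active means inhibition of at least 40% at 10 µM in either of the two replicates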;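 further: plate controls were DMSO wells with enzyme for no effect and buffer wells lacking enzyme for full effect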
# * = called active by the depositor; i = inactive; . = not tested or not shown. Most compounds without a hit are left out; they make up all but 0.72% or so of the library.
SMILES,hIAP act,mIAP inh,bIAP activator,mIAP act,hIAP block,bIAP inhibitor,mIAP inh confirm
O=C(Nc1ccccc1F)C1CCCN1S(=O)(=O)c1cccc2nsnc12 (stereo unspecified),0.817,3.3,.,0.967,18.3,.,.
CN1C(=O)CSc2ccc(NC(=O)NCc3ccccc3)cc21,1.1,-34.0,1,1.34,-10.5,3.0,.
O=C1CSC(=S)N1/N=C/c1ccc(O)c(O)c1O,1.05,91.6*,.,0.084,-5.3,.,87.9*
Cc1oc(-c2ccc(Cl)cc2)cc1-c1nn2c(-c3ccoc3C)nnc2s1,0.889,41.4*,1,0.586,11.1,0.7,49.1*
O=C(COC(=O)/C=C/c1ccc([N+](=O)[O-])cc1)NCc1cccs1,0.956,-1.3,.,1.01,4.4,.,.
CC(C)(C)N(NC(=O)Nc1ccc(Cl)c(Cl)c1)C(=O)c1ccccc1,1.83,i,1,6.83*,-83.0,-2.1,-295.1
CCc1ccc(C(C(=O)NCc2ccc(OC)cc2)N(CCOC)C(=O)Cc2cccs2)cc1 (stereo unspecified),0.954,-25.1,1.2,1.25,4.6,-19.0,.
Cc1ccc(S(=O)(=O)N(C)C[C@H]2Oc3c(NC(=O)Nc4cccc5ccccc45)cccc3C(=O)N([C@@H](C)CO)C[C@@H]2C)cc1,1.18,-338.8,.,4.39*,-18.2,.,-214.1
COc1ccc(/C=N/n2nnnc2N)c(OC)c1,0.811,-1.1,.,1.01,18.9,.,.
O=c1c2c3c(sc2[nH]c(=S)n1Cc1ccco1)CCC3,0.987,59.0*,.,0.41,1.3,.,63.8*
O=c1cc(-c2ccc(O)cc2)oc2cc(O)c(C3OC(CO)C(O)C(O)C3O)c(O)c12 (stereo unspecified),0.999,50.5*,0.9,0.495,0.1,11.1,47.2*
CC(=O)c1sc2nc(-c3ccco3)ccc2c1N,1.19,58.7*,.,0.413,-19.1,.,63.0*
N#CC1=C2SCN(c3ccc(F)cc3)CN2C(=O)CC1c1cccc(F)c1 (stereo unspecified),0.883,60.4*,0.9,0.396,11.7,10.7,59.3*
N#Cc1c(SCC(=O)Nc2nc3ccccc3s2)sc2c(O)cc(=O)[nH]c12,1.18,60.6*,.,0.394,-18.3,.,72.6*
O=C1/C(=C\c2ccco2)SC(=S)N1C1CCS(=O)(=O)C1 (stereo unspecified),1,63.6*,.,0.364,-0.5,.,70.9*
COc1cc2c(cc1OC)[C@@H](NC(=O)CCc1ccccc1)[C@H](O)C2,.,2.1,.,0.979,.,.,.
O=C(NC(=S)NCc1cccnc1)c1cc(Br)ccc1Cl,1.14,-3.3,.,1.03,-13.9,.,.
Cc1cc(C)n2nc(CCCCc3nc4nc(C)cc(C)n4n3)nc2n1,1,0.4,1.1,0.996,-0.4,-11.0,.
O=C1NC(=Nc2ccc(O)cc2)S/C1=C/c1ccco1,0.939,56.9*,1,0.431,6.1,4.3,77.0*
O=C(N/N=C/c1ccc(OC(=O)c2ccccc2Cl)cc1)c1cc(O)cc(O)c1,1.04,47.0*,.,0.53,-3.7,.,60.8*
COc1ccc(/C=N/NC(=O)c2ccc(N)cc2)cc1Cn1cc([N+](=O)[O-])cn1,0.982,8.6,1,0.914,1.8,-3.1,.
Cc1ccc(/C=C/C(=O)NCc2cccs2)o1,1.01,0.4,1.1,0.996,-1.4,-5.1,.
CSc1nnc(C)c(=O)n1COC(=O)c1ccccc1,1.03,-5.9,1,1.06,-3.2,4.7,.
COc1ccc(OC)c(S(=O)(=O)Nc2ccc(O)c(Sc3ncn[nH]3)c2)c1,0.833,49.7*,0.9,0.503,16.7,13.3,51.9*
O=C(CN1C(=O)/C(=C\c2ccco2)SC1=S)Nc1ccc(O)cc1C(=O)O,1.1,70.2*,.,0.298,-10.2,.,80.6*
SMILES,hIAP act,mIAP inh,bIAP activator,mIAP act,hIAP block,bIAP inhibitor,mIAP inh confirm
C/C(=N\NC(=O)CC#N)c1cc2ccc(O)cc2oc1=O,1.04,43.3*,0.7,0.567,-3.6,27.3,48.0*
Cc1ccc(NC(=O)NCC2CCN(Cc3cccc(Cl)c3)CC2)c(Cl)c1,1.46,-246.4,1.2,3.46*,-46.2,-19.5,-120.2
COC(=O)/C=C1/C(=O)N/C(=N\c2nc(C)cc(C)n2)N1c1ccc(OC)cc1,0.836,5.5,1,0.945,16.4,2.4,.
C#CCOCCOCCOCCNc1nc(N2CCN(C(=O)CCCCCCCCCCNC(=O)[C@H]([C@@H](C)CC)n3cc(CCCCN=C(N)N)nn3)CC2)nc(N2CCN(C(=O)CCCCCCCCCCNC(=O)[C@H](CCCCN)n3cc(C)nn3)CC2)n1,1.08,-178.4,.,2.78*,-8.1,.,i
CCc1ccc(NC(=O)NC2CCCCCCC2)cc1,1.56,-171.7,.,2.72*,-56.4,.,-213.4
C[N+](C)(C)C(Cc1ccccc1)C(=O)[O-] (stereo unspecified),0.857,47.3*,.,0.527,14.3,.,50.9*
C[C@@H](C(=O)Nc1ccc(SC(F)F)cc1)N1C(=O)C2CCCCC2C1=O (stereo partly specified),0.894,-9.8,.,1.1,10.6,.,.
Cc1ccccc1N=C1NN=C(c2ccccc2F)CS1,1.03,8.2,0.8,0.918,-3.3,24.6,.
O=C(CCN1C(=O)/C(=C/c2ccco2)SC1=S)Nc1ccc(O)cc1C(=O)O,1.03,68.7*,.,0.313,-3.3,.,78.3*
Cc1ccc(NC(=O)CSc2nnc(-c3ccco3)c(-c3ccco3)n2)cc1,0.905,64.2*,1,0.358,9.5,1.7,59.8*
CCC(C)NC(=O)Nc1ccc2c(c1)N(C)C(=O)c1ccccc1S2 (stereo unspecified),1.06,-240.4,3.6*,3.4*,-5.6,-259.7,-100.2
CCOc1ccc(S(=O)(=O)Nc2cc(Sc3ncn[nH]3)c3oc(=O)sc3c2)cc1,0.869,71.7*,1.4,0.283,13.1,-35.2,82.0*
CCOc1ccc(S(=O)(=O)Nc2ncn[nH]2)cc1,0.887,0.4,.,0.996,11.3,.,.
Cc1cc(-c2csc(NC(=O)c3ccc(=O)[nH]c3)n2)c(C)n1Cc1ccco1,0.935,48.2*,.,0.518,6.5,.,65.4*
Cc1ccc(C(=O)OCC(=O)N2CCCCCC2)c(O)c1,0.896,-0.1,.,1,10.4,.,.
OC[C@@H]1[C@@H](c2ccccc2)C(c2cccc(Cl)c2)=NN1c1ccccc1,.,-150.9,.,2.51*,.,.,-127.8
CCCNC(=O)COc1coc(CN2CCN(c3ccccc3OC)CC2)cc1=O,1.12,-1.3,.,1.01,-12.3,.,.
O=C1NC(=Nc2ccccc2)S/C1=C\C=C\c1ccco1,0.86,72.9*,1,0.271,14.0,2.1,72.4*
CC(=O)Oc1cccc(C(=O)Nc2ccc(NC(=O)c3cccs3)cc2)c1,1.25,-0.6,.,1.01,-25.1,.,.
O=C(COC(=O)Cc1c[nH]c2ccccc12)Nc1c(Cl)cccc1C(F)(F)F,1.14,-3.6,.,1.04,-14.3,.,.
CCCN(CCC)C(=O)CC(c1ccccc1)c1ccco1 (stereo unspecified),1.28,-8.5,.,1.08,-27.6,.,.
C#CCOCCOCCOCCNc1nc(N2CCN(C(=O)CCCCCCCCCCNC(=O)Cn3cc(CCCCCN)nn3)CC2)nc(N2CCN(C(=O)CCCCCCCCCCNC(=O)[C@@H](CCSC)n3cc(CCO)nn3)CC2)n1,1.14,-320.7,.,4.21*,-13.5,.,-256.4
CCn1c(SCC(=O)c2ccc(O)c(O)c2)nnc1-c1ccccc1OC,1.01,43.6*,0.8,0.564,-0.8,19.9,63.0*
COC(=O)c1cccc(-n2c(=O)n(Cc3ccccc3)c(=O)c3[nH]cnc32)c1C,0.928,-0.3,.,1,7.2,.,.
